Results: ChEMBL document CHEMBL1129450, “Synthesis, molecular modeling, and K+ channel-blocking activity of dequalinium analogues having semirigid linkers” (J Med Chem, 1996)

How the values were obtained:
Rattus norvegicus [1] = species: Rattus norvegicus; experiment: Equi-effective molar ratio expressed as the ratio of tested compound concentration to that of dequalinium that cause 50% inhibition of the AHP in rat sympathetic neurons; format: functional, Sympathetic neuron
Rattus norvegicus [2] = species: Rattus norvegicus; experiment: Inhibition of after-hyperpolarization (AHP) in cultured rat sympathetic neurons; format: functional; conditions: Sympathetic neuron
Outline: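 Compounds from 2 mM MeOH stocks, each tested at two to four concentrations on at least three cells. AHP inhibition was obtained by digitally subtracting blocker records from controls, with the peak difference given as % of control AHP at the same time point.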

IC50 (Rattus norvegicus [2]) [nM] | SMILES | Ratio (Rattus norvegicus [1])
360 | Nc1cc[n+](Cc2ccc(-c3cccc(-c4ccc(C[n+]5ccc(N)c6ccccc65)cc4)n3)cc2)c2ccccc12 | 0.59
2800 | Nc1cc[n+](Cc2ccc(C[n+]3ccc(N)c4ccccc43)cc2)c2ccccc12 | 3.7
200 | Nc1cc[n+](Cc2ccc3ccc4ccc(C[n+]5ccc(N)c6ccccc65)cc4c3c2)c2ccccc12 | 0.33
490 | Nc1cc[n+](Cc2ccc3cc(C[n+]4ccc(N)c5ccccc54)ccc3c2)c2ccccc12 | 0.83
1900 | Nc1cc[n+](Cc2ccc(-c3ccc(-c4ccc(C[n+]5ccc(N)c6ccccc65)cc4)cc3)cc2)c2ccccc12 | 2.3
200 | Nc1cc[n+](Cc2ccc(CCCc3ccc(C[n+]4ccc(N)c5ccccc54)cc3)cc2)c2ccccc12 | 0.31
1000 | Nc1cc[n+](Cc2ccc(C#Cc3ccc(C[n+]4ccc(N)c5ccccc54)cc3)cc2)c2ccccc12 | 1.41
310 | Nc1cc[n+](Cc2ccc3c(c2)Cc2cc(C[n+]4ccc(N)c5ccccc54)ccc2-3)c2ccccc12 | 0.33
410 | Nc1cc[n+](Cc2ccc(CCc3ccc(C[n+]4ccc(N)c5ccccc54)cc3)cc2)c2ccccc12 | 0.71
370 | Nc1cc[n+](Cc2ccc(CCCCc3ccc(C[n+]4ccc(N)c5ccccc54)cc3)cc2)c2ccccc12 | 0.44
940 | Nc1cc[n+](Cc2ccc(/C=C/c3ccc(C[n+]4ccc(N)c5ccccc54)cc3)cc2)c2ccccc12 | 1.46
450 | Nc1cc[n+](Cc2ccc(Cc3ccc(C[n+]4ccc(N)c5ccccc54)cc3)cc2)c2ccccc12 | 0.39
290 | Nc1cc[n+](Cc2cccc(-c3cccc(C[n+]4ccc(N)c5ccccc54)c3)c2)c2ccccc12 | 0.55
190 | Nc1cc[n+](Cc2ccc(/C=C\c3ccc(C[n+]4ccc(N)c5ccccc54)cc3)cc2)c2ccccc12 | 0.24
650 | Cc1cc(N)c2ccccc2[n+]1CCCCCCCCCC[n+]1c(C)cc(N)c2ccccc21.[Cl-].[Cl-] [DEQUALINIUM CHLORIDE] | 1

SMILES | IC50 (Rattus norvegicus [2]) [nM] | Ratio (Rattus norvegicus [1])
Nc1cc[n+](Cc2ccc(-c3ccc(C[n+]4ccc(N)c5ccccc54)cc3)cc2)c2ccccc12 | 380 | 0.4
